According to paper PMC4804314 (Pharmacology Research & Perspectives, 2016):

Tests used:
[1] = test system: sandwich‐cultured mouse (NMRI) hepatocytes; test: Hepatobiliary disposition in sandwich-cultured mouse hepatocytes; assay type: in vitro ADME; details: 1 μmol/L, 10 min
[2] = test system: sandwich‐cultured human hepatocytes; test: Hepatobiliary disposition in sandwich-cultured human hepatocytes; assay type: in vitro ADME; details: 10 min
Method in brief: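 Sandwich-cultured human hepatocytes from three donor liver preparations, cultured 6 days. [14C]-test compound was applied at 10 and 250 μmol/L, with [3H]-taurocholate as transporter-function control and LDH release as cytotoxicity check. Radioactivity was read by LSC. Accumulation is mean ± SD of triplicate wells. BEI, CLbiliary, intracellular concentration and Cic/Cec were derived.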

[3] = donor 1, 1 μmol/L, mean ± SD of triplicate wells
[4] = donor 2, 1 μmol/L, mean ± SD of triplicate wells
[5] = donor 3, 1 μmol/L, mean ± SD of triplicate wells
[6] = mean ± standard error of 3 donors, 1 μmol/L

BEI [1]: 30.5% | CLbiliary [1]: 66.8 mL/min/kg | Cellular accumulation ([1]; mean ± SD of triplicate wells): 150 ± 28 pmol/mg | Total accumulation ([1]; mean ± SD of triplicate wells): 215 ± 23 pmol/mg | BEI ([2]; donor 1, 1 μmol/L): 44.6% | CLbiliary ([2]; donor 1, 1 μmol/L): 7.16 mL/min/kg | Cellular accumulation [2, 3]: 30.7 ± 2.8 pmol/mg | Total accumulation [2, 3]: 55.3 ± 5.7 pmol/mg | BEI ([2]; donor 2, 1 μmol/L): 74.2% | CLbiliary ([2]; donor 2, 1 μmol/L): 19.3 mL/min/kg | Cellular accumulation [2, 4]: 23.2 ± 1.9 pmol/mg | Total accumulation [2, 4]: 89.7 ± 3.6 pmol/mg | BEI ([2]; donor 3, 1 μmol/L): 66.5% | CLbiliary ([2]; donor 3, 1 μmol/L): 31.0 mL/min/kg | Cellular accumulation [2, 5]: 53.9 ± 2.0 pmol/mg | Total accumulation [2, 5]: 161 ± 12 pmol/mg | BEI [2, 6]: 61.7 ± 8.9% | CLbiliary [2, 6]: 19.2 ± 6.9 mL/min/kg | Cellular accumulation [2, 6]: 35.9 ± 9.2 pmol/mg | Total accumulation [2, 6]: 102 ± 31 pmol/mg
Structure (SMILES): C[C@H](CCC(=O)NCCS(=O)(=O)O)[C@H]1CC[C@H]2[C@@H]3[C@H](O)C[C@@H]4C[C@H](O)CC[C@]4(C)[C@H]3C[C@H](O)[C@]12C [TCA, taurocholate, reference compound]
